ChEMBL document CHEMBL1770062, “Synthesis and in vitro antitumor activity of new butenolide-containing dithiocarbamates” (Bioorg Med Chem Lett, 2011)

Key:
Assay type in all cases: functional, cell-based; call rule not given here
[1] = Antitumor activity against human EC9706 cells after 72 hrs by MTT assay
Method in brief: (§1)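 Cells in RPMI 1640 with 10% FBS, 2 mm glutamine, penicillin and streptomycin were seeded at 5 × 10³ per well in 96-well plates. After 24 h at 37 °C the medium was replaced with medium holding compound at several concentrations, and cells were exposed for 72 h. MTT (5 mg/mL stock in PBS) was added for 4 h at 37 °C, formazan was dissolved in DMSO and absorbance read at 490 nm. IC50 was taken from dose–response curves, at least three independent experiments, mean ± SE.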

HeLa = experiment: Antitumor activity against human HeLa cells after 72 hrs by MTT assay; method in brief: as §1
PC-3 = experiment: Antitumor activity against human PC3 cells after 72 hrs by MTT assay; method in brief: as §1
[2] = Antitumor activity against human SPC-A1 cells after 72 hrs by MTT assay; method in brief: as §1
MCF7 = experiment: Antitumor activity against human MCF7 cells after 72 hrs by MTT assay; method in brief: as §1
[3] = Homo sapiens, EC9706, 72 h, read-out: IC50
[4] = Homo sapiens, HeLa, 72 h, read-out: IC50
[5] = Homo sapiens, PC-3, 72 h, read-out: IC50
[6] = Homo sapiens, SPCA1, 72 h, read-out: IC50
[7] = Homo sapiens, MCF7, 72 h, read-out: IC50

| SMILES | IC50 [1, 3] | IC50 (HeLa; [4]) | IC50 (PC-3; [5]) | IC50 [2, 6] | IC50 (MCF7; [7]) | IC50 (HeLa; hela) | IC50 ([2]; spc-a1) | IC50 ([1]; ec9706) | IC50 (PC-3; pc-3) | IC50 (MCF7; mcf7) |
| --- | --- | --- | --- | --- | --- | --- | --- | --- | --- | --- |
| O=C1CC2(CO1)CSC(=S)N2C1CC1 (centres undefined) | > 50 µg/mL | 28.7 µM | > 50 µg/mL | > 50 µg/mL | > 50 µg/mL |  |  |  |  |  |
| O=C1OCC=C1CSC(=S)NC1CC1 | 53.6 µM | 24.1 µM | 117 µM | 57.5 µM | 94.9 µM |  |  |  |  |  |
| CC(C)NC(=S)SCC1=CCOC1=O | 59.4 µM | 137 µM | 49.4 µM | 108 µM | 134 µM |  |  |  |  |  |
| CN(Cc1ccccc1)C(=S)SCC1=CC(=O)OC1 | > 50 µg/mL | > 50 µg/mL | > 50 µg/mL | > 50 µg/mL | > 50 µg/mL |  |  |  |  |  |
| Cc1ccc(NC(=S)SCC2=CCOC2=O)cc1 | 91 µM | 5.44 µM | 93.5 µM | 63.8 µM | 97.4 µM |  |  |  |  |  |
| CN(C)C(=S)SCC1=CCOC1=O | 182 µM | 114 µM | 147 µM | > 50 µg/mL | > 50 µg/mL |  |  |  |  |  |
| CN1CCN(C(=S)SCC2=CC(=O)OC2)CC1 | 35.8 µM | > 50 µg/mL | > 50 µg/mL | > 50 µg/mL | > 50 µg/mL |  |  |  |  |  |
| CCNC(=S)SCC1=CCOC1=O | 44.4 µM |  | 30.6 µM |  | 80.1 µM | Not Active | Not Active |  |  |  |
| O=C1CC2(CO1)CSC(=S)N2Cc1ccccc1 (centres undefined) | > 50 µg/mL | > 50 µg/mL | > 50 µg/mL | > 50 µg/mL | > 50 µg/mL |  |  |  |  |  |
| O=C1C=C(CSC(=S)N2CCCC2)CO1 | 106 µM | > 50 µg/mL | > 50 µg/mL | 60 µM | 169 µM |  |  |  |  |  |
| CCN(CC)C(=S)SCC1=CC(=O)OC1 | > 50 µg/mL | 21 µM | > 50 µg/mL | 57.1 µM | > 50 µg/mL |  |  |  |  |  |
| O=C1CC2(CO1)CSC(=S)N2c1ccc(F)cc1 (centres undefined) | > 50 µg/mL | > 50 µg/mL | > 50 µg/mL | > 50 µg/mL | > 50 µg/mL |  |  |  |  |  |
| O=C1CC2(CO1)CSC(=S)N2c1ccc(Cl)cc1 (centres undefined) | 32.6 µM | > 50 µg/mL | > 50 µg/mL | > 50 µg/mL | > 50 µg/mL |  |  |  |  |  |
| O=C1OCC=C1CSC(=S)N1CCCC1 | 14.4 µM | 2.63 µM | 114 µM | 31.4 µM | 56.4 µM |  |  |  |  |  |
| O=C1OCC=C1CSC(=S)NCc1ccccc1 | 34.3 µM | 15.1 µM | 13.7 µM | 20.1 µM | 31.9 µM |  |  |  |  |  |
| CC(C)N(C(=S)SCC1=CC(=O)OC1)C(C)C | 49.2 µM | 28.5 µM | > 50 µg/mL | > 50 µg/mL | > 50 µg/mL |  |  |  |  |  |
| O=C1CC2(CO1)CSC(=S)N2c1ccccc1O (centres undefined) | > 50 µg/mL | > 50 µg/mL | > 50 µg/mL | > 50 µg/mL | > 50 µg/mL |  |  |  |  |  |
| O=c1[nH]cc(F)c(=O)[nH]1 [FLUOROURACIL] | 20.3 µM | 41.5 µM | 29.3 µM | 26.9 µM | 7.54 µM |  |  |  |  |  |
| O=C1OCC=C1CSC(=S)N1CCOCC1 | 26 µM | 2.43 µM | 48.8 µM | 37.9 µM | 60.3 µM |  |  |  |  |  |
| O=C1OCC=C1CSC(=S)NC1CCCCC1 | > 50 µg/mL | 150 µM | > 50 µg/mL | > 50 µg/mL | 180 µM |  |  |  |  |  |
| CN1CCN(C(=S)SCC2=CCOC2=O)CC1 | 14.3 µM | 0.77 µM | 40.5 µM | 53.7 µM | 86.5 µM |  |  |  |  |  |
| O=C1OCC=C1CSC(=S)Nc1ccc(Cl)cc1 |  |  |  |  |  | Not Active | Not Active | Not Active | Not Active | Not Active |
| CCN(CC)C(=S)SCC1=CCOC1=O | 136 µM | 1.39 µM | 57.1 µM | 87 µM | 121 µM |  |  |  |  |  |
| CNC(=S)SCC1=CCOC1=O | 85.4 µM | 36.1 µM | 76.5 µM | 43.9 µM | 83.1 µM |  |  |  |  |  |
| CN(C)C(=S)SCC1=CC(=O)OC1 | 7.55 µM | > 50 µg/mL | > 50 µg/mL | > 50 µg/mL | 159 µM |  |  |  |  |  |
| O=C1CC2(CO1)CSC(=S)N2c1ccccc1 (centres undefined) | 128 µM | 18 µM | > 50 µg/mL | 101 µM | 134 µM |  |  |  |  |  |
| O=C1C=C(CSC(=S)N2CCOCC2)CO1 | > 50 µg/mL | > 50 µg/mL | > 50 µg/mL |  | > 50 µg/mL |  |  |  |  |  |
| Cc1ccc(N2C(=S)SCC23COC(=O)C3)cc1 (centres undefined) | > 50 µg/mL | > 50 µg/mL | 98.1 µM | > 50 µg/mL | > 50 µg/mL |  |  |  |  |  |
| O=C1OCC=C1CSC(=S)Nc1ccccc1 | 16.2 µM | 111 µM | 186 µM | 95.3 µM | 89.9 µM |  |  |  |  |  |
